This passage reports Activity results from ChEMBL document CHEMBL1143542, “Structure-activity relationships of bivalent aminoglycosides and evaluation of their microbiological activities” (2005).

Type in all cases: functional, organism-based
The test system of assay [1] is Pseudomonas aeruginosa. Kind of assay: Susceptibility testing against Pseudomonas aeruginosa PAE_NUH21; S=Susceptible. In short, it runs like this: (§1)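 Disk diffusion susceptibility profiling against a panel of empirically used antipseudomonal antibiotics. Each strain was categorised as susceptible (S) or intermediate (I).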
For assay [2], the system named is Pseudomonas aeruginosa. The assay is described as follows: Susceptibility testing against Pseudomonas aeruginosa PAE_NUH24; I=Intermediate. In short, it runs like this: (§2)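 Disk diffusion susceptibility profiling of P. aeruginosa reference and clinical isolates against empirically used antipseudomonal antibiotics. Each isolate was categorised as susceptible, intermediate or resistant.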

The test system of assay [3] is Pseudomonas aeruginosa. The assay is described as follows: Susceptibility testing against Pseudomonas aeruginosa PAE_NUH23; I=Intermediate. Put shortly: as §2
The test system of assay [4] is Pseudomonas aeruginosa. Kind of assay: Susceptibility testing against Pseudomonas aeruginosa PAE_NUH18; I=Intermediate. Put shortly:
as §2

The test system of assay [5] is Pseudomonas aeruginosa. Kind of assay: Susceptibility testing against Pseudomonas aeruginosa PAE_NUH22; S=Susceptible. In short, it runs like this: as §1
The test system of assay [6] is Pseudomonas aeruginosa. Kind of assay: Susceptibility testing against Pseudomonas aeruginosa PAE_NUH25; S=Susceptible. In short, it runs like this: as §1
Assay [7] concerns Pseudomonas aeruginosa. The assay is described as follows: Susceptibility testing against Pseudomonas aeruginosa PAE_NUH05; R=Resistant. Put shortly: as §2
The subject of assay [8] is Pseudomonas aeruginosa. The assay is described as follows: Susceptibility testing against Pseudomonas aeruginosa PAE_NUH17; S=Susceptible. Put shortly:
as §1

For assay [9], the system named is Pseudomonas aeruginosa. The assay is described as follows: Susceptibility testing against Pseudomonas aeruginosa PAE_NUH19; S=Susceptible. Put shortly:
as §1

Assay [10] relates to Pseudomonas aeruginosa. The assay is described as follows: Susceptibility testing against Pseudomonas aeruginosa PAE_NUH01; R=Resistant. In short, it runs like this:
as §2

The test system of assay [11] is Pseudomonas aeruginosa. The assay is described as follows: Susceptibility testing against Pseudomonas aeruginosa PAE_NUH03; R=Resistant. In short, it runs like this:
as §2

Assay [12] relates to Pseudomonas aeruginosa. The assay is described as follows: Susceptibility testing against Pseudomonas aeruginosa PAE_NUH04; R=Resistant. In short, it runs like this:
as §2

In assay [13] the test system is Pseudomonas aeruginosa. The assay is described as follows: Susceptibility testing against Pseudomonas aeruginosa PAE_NUH07; R=Resistant. Put shortly: as §2
For assay [14], the system named is Pseudomonas aeruginosa. Kind of assay: Susceptibility testing against Pseudomonas aeruginosa PAE_NUH06; R=Resistant. Put shortly: as §2
Assay [15] deals with Pseudomonas aeruginosa. Kind of assay: Susceptibility testing against Pseudomonas aeruginosa ATCC 27853; S=Susceptible. In short, it runs like this: as §1
Assay [16] concerns Pseudomonas aeruginosa. The assay is described as follows: Susceptibility testing against Pseudomonas aeruginosa PAE_NUH20; S=Susceptible. In short, it runs like this: as §1
Assay [17] relates to Pseudomonas aeruginosa. The assay is described as follows: Susceptibility testing against Pseudomonas aeruginosa PAE_NUH02; R=Resistant. In short, it runs like this:
as §2

The test system of assay [18] is Pseudomonas aeruginosa. Kind of assay: Susceptibility testing against Pseudomonas aeruginosa ATCC 27853; R=Resistant. Put shortly:
as §2

Assay [19] concerns Pseudomonas aeruginosa. The assay is described as follows: Susceptibility testing against Pseudomonas aeruginosa PAE_NUH19; R=Resistant. Put shortly: as §2
In assay [20] the test system is Pseudomonas aeruginosa. The assay is described as follows: Susceptibility testing against Pseudomonas aeruginosa PAE_NUH22; I=Intermediate. In short, it runs like this: as §1
The subject of assay [21] is Pseudomonas aeruginosa. Kind of assay: Susceptibility testing against Pseudomonas aeruginosa PAE_NUH18; R=Resistant. Put shortly: as §2
In assay [22] the test system is Pseudomonas aeruginosa. Kind of assay: Susceptibility testing against Pseudomonas aeruginosa PAE_NUH21; I=Intermediate. In short, it runs like this: as §1
Assay [23] has as its system Pseudomonas aeruginosa. The assay is described as follows: Susceptibility testing against Pseudomonas aeruginosa PAE_NUH25; R=Resistant. In short, it runs like this: as §2
Assay [24] concerns Pseudomonas aeruginosa. The assay is described as follows: Susceptibility testing against Pseudomonas aeruginosa PAE_NUH06; S=Susceptible. Put shortly: as §1
Assay [25] relates to Pseudomonas aeruginosa. The assay is described as follows: Susceptibility testing against Pseudomonas aeruginosa PAE_NUH07; S=Susceptible. In short, it runs like this:
as §1

Assay [26] relates to Pseudomonas aeruginosa. The assay is described as follows: Susceptibility testing against Pseudomonas aeruginosa PAE_NUH23; S=Susceptible. In short, it runs like this:
as §1

The subject of assay [27] is Pseudomonas aeruginosa. Kind of assay: Susceptibility testing against Pseudomonas aeruginosa PAE_NUH24; S=Susceptible. In short, it runs like this: as §1
In assay [28] the test system is Pseudomonas aeruginosa. The assay is described as follows: Susceptibility testing against Pseudomonas aeruginosa PAE_NUH02; S=Susceptible. In short, it runs like this:
as §1

Assay [29] concerns Pseudomonas aeruginosa. The assay is described as follows: Susceptibility testing against Pseudomonas aeruginosa PAE_NUH05; S=Susceptible. In short, it runs like this: as §1
In assay [30] the test system is Pseudomonas aeruginosa. Kind of assay: Susceptibility testing against Pseudomonas aeruginosa PAE_NUH04; S=Susceptible. Put shortly:
as §1

For assay [31], the system named is Pseudomonas aeruginosa. Kind of assay: Susceptibility testing against Pseudomonas aeruginosa PAE_NUH18; S=Susceptible. Put shortly: as §1
Assay [32] relates to Pseudomonas aeruginosa. Kind of assay: Susceptibility testing against Pseudomonas aeruginosa PAE_NUH03; S=Susceptible. Put shortly: as §1
In assay [33] the test system is Pseudomonas aeruginosa. The assay is described as follows: Susceptibility testing against Pseudomonas aeruginosa PAE_NUH01; S=Susceptible. Put shortly: as §1

In the case of GENTAMICIN, the Activity entry in the assay with Pseudomonas aeruginosa [1] was “Susceptible”; in the assay on Pseudomonas aeruginosa [2] it was “I”; in the assay on Pseudomonas aeruginosa [3] it was “I”; in the assay with Pseudomonas aeruginosa [4], “I”; in the assay on Pseudomonas aeruginosa [5], “Susceptible”; with Pseudomonas aeruginosa [6], “Susceptible”. The Activity entry was “Resistant” in the assay on Pseudomonas aeruginosa [7]; “Susceptible” in the assay with Pseudomonas aeruginosa [8]; “Susceptible” in the assay on Pseudomonas aeruginosa [9]; “Resistant” in the assay with Pseudomonas aeruginosa [10]; “Resistant” in the assay with Pseudomonas aeruginosa [11]; “Resistant” in the assay on Pseudomonas aeruginosa [12]. Moreover, the Activity result with Pseudomonas aeruginosa [13] is given as “Resistant”; in the assay with Pseudomonas aeruginosa [14], “Resistant”; in the assay on Pseudomonas aeruginosa [15], “Susceptible”; with Pseudomonas aeruginosa [16], “Susceptible”; in the assay with Pseudomonas aeruginosa [17] it was “Resistant”.
`O=C(N[C@H](CO)[C@H](O)c1ccc([N+](=O)[O-])cc1)C(Cl)Cl`: the Activity result in the assay on Pseudomonas aeruginosa [2] is “I”; in the assay with Pseudomonas aeruginosa [3], “I”; in the assay on Pseudomonas aeruginosa [18] it was “Resistant”; with Pseudomonas aeruginosa [19] it was “Resistant”; in the assay with Pseudomonas aeruginosa [7], “Resistant”; in the assay on Pseudomonas aeruginosa [8], “Susceptible”. The Activity result was “Resistant” in the assay with Pseudomonas aeruginosa [10]; “Resistant” in the assay with Pseudomonas aeruginosa [11]; “Resistant” with Pseudomonas aeruginosa [12]; “Resistant” in the assay on Pseudomonas aeruginosa [13]; “Resistant” with Pseudomonas aeruginosa [14]; “I” in the assay with Pseudomonas aeruginosa [20]. Besides, the Activity entry is listed as “Resistant” in the assay with Pseudomonas aeruginosa [21]; “Susceptible” in the assay on Pseudomonas aeruginosa [16]; “I” in the assay with Pseudomonas aeruginosa [22]; “Resistant” in the assay on Pseudomonas aeruginosa [23]; “Resistant” with Pseudomonas aeruginosa [17].
As to `CC(O)[C@H]1C(=O)N2C(C(=O)O)=C(SCCNC=N)C[C@H]12` (single isomer, unassigned), the Activity result in the assay on Pseudomonas aeruginosa [1], in the assay on Pseudomonas aeruginosa [24], in the assay on Pseudomonas aeruginosa [25], with Pseudomonas aeruginosa [26], in the assay on Pseudomonas aeruginosa [27] and in the assay on Pseudomonas aeruginosa [28] was “Susceptible” throughout. Also, the Activity entry in the assay with Pseudomonas aeruginosa [5], with Pseudomonas aeruginosa [6], in the assay on Pseudomonas aeruginosa [8], in the assay with Pseudomonas aeruginosa [9], in the assay on Pseudomonas aeruginosa [29] and with Pseudomonas aeruginosa [30] was “Susceptible” in each case. Further, the Activity result in the assay with Pseudomonas aeruginosa [31], in the assay on Pseudomonas aeruginosa [32], in the assay with Pseudomonas aeruginosa [33], in the assay on Pseudomonas aeruginosa [15] and with Pseudomonas aeruginosa [16] was “Susceptible” each time.
